Reference: ChEMBL document CHEMBL1146504, “Resveratrol derivatives and their role as potassium channels modulators” (J Nat Prod, 2004)
Activity calls are given as the source filed them. No cut-off for these calls is given here.

Legend:
Assay type in all cases: cell-based
F11 [1] = assay: Blockade of delayed rectifier potassium channel in mouse rat hybrid F11 cells at 90 uM by whole-cell patch clamp technique
Summary of the method: (§1)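 F11 cells (mouse neuroblastoma N18TG-2 × rat DRG) grown in DMEM with 4.5 g/L glucose and 10% FCS at 37 °C, 5% CO2, and plated about 24 h before recording. Whole-cell clamp with compensated capacitance and series resistance. Pipette: K-aspartate 130 mM, EGTA 10 mM, MgATP 1 mM, pCa 7. Cells perfused with low-K physiologic solution; step to 60 mV from −60 mV holding; TEA-isolated current. Drug applied by perfusion, DMSO 1:2000 final.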

F11 [2] = assay: Blockade of sodium channel in mouse rat hybrid F11 cells by whole-cell patch clamp technique
Summary of the method: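 F11 cells (mouse neuroblastoma N18TG-2 × rat DRG hybrid) grown in DMEM with 4.5 g/L glucose and 10% FCS at 37 °C, 5% CO2. Cells were plated and incubated about 24 h before whole-cell recording. Pipette solution was K-aspartate based at pCa 7 with 1 mM MgATP. Compounds came from 300 mM DMSO stocks, with DMSO at 1:2000 final, and were delivered by local perfusion. Capacitance and series resistance were compensated 85–95%.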

F11 [3] = assay: Blockade of delayed rectifier potassium channel in mouse rat hybrid F11 cells at 45 uM by whole-cell patch clamp technique; summary of the method: as §1
F11 [4] = assay: Blockade of inward rectifier potassium channel in mouse rat hybrid F11 cells at 45 uM by whole-cell patch clamp technique
F11 [5] = assay: Blockade of delayed rectifier potassium channel in mouse rat hybrid F11 cells at 36 uM by whole-cell patch clamp technique; summary of the method: as §1
F11 [6] = assay: Blockade of inward rectifier potassium channel in mouse rat hybrid F11 cells at 36 uM by whole-cell patch clamp technique

SMILES: Oc1ccc(CCc2cc(O)cc(O)c2)cc1
- Activity (F11 [1]): 52%

SMILES: Oc1ccc(CCc2cc(O)cc(OCc3ccccc3)c2)cc1
- Activity (F11 [1]): 89%

SMILES: COc1cc(O)cc(CCc2ccc(O)cc2)c1
- Activity (F11 [1]): 69%

SMILES: COc1ccc(CCc2cc(OC)cc(OC)c2)cc1
- Activity (F11 [1]): 38.6%

SMILES: c1ccc(COc2ccc(CCc3cc(OCc4ccccc4)cc(OCc4ccccc4)c3)cc2)cc1
- Activity (F11 [1]): 57%

SMILES: COc1ccc(CCc2cc(O)cc(O)c2)cc1
- Activity (F11 [2]): Active
- Activity (F11 [1]): 89.4%

SMILES: Oc1cc(O)cc(CCc2ccc(OCc3ccccc3)cc2)c1
- Activity (F11 [1]): 89%

SMILES: CC(C)=CCc1c(O)cc(CCc2ccc(O)cc2)cc1O
- Activity (F11 [3]): 74%
- Activity (F11 [4]): 50.1%

SMILES: Oc1cc(CCc2ccc(OCc3ccccc3)cc2)cc(OCc2ccccc2)c1
- Activity (F11 [1]): 50%

SMILES: COc1ccc(/C=C\c2cc(O)cc(O)c2)cc1
- Activity (F11 [2]): Active
- Activity (F11 [1]): 70.4%

SMILES: Oc1ccc(/C=C/c2cc(O)cc(O)c2)cc1
- Activity (F11 [1]): 42.9%

SMILES: CC(C)=CCOc1cc(O)cc(CCc2ccc(O)cc2)c1
- Activity (F11 [5]): 55.5%
- Activity (F11 [6]): 53.7%
